Converted amounts (≈) assume the structure as drawn. One block for each molecule: values may come before it.
Legend:
Assay type in all cases: functional
Human rhinovirus sp. [1] = experiment: Concentration inhibiting 50% of the serotypes tested to 50% of the viral concentration of untreated controls following 72 hr of exposure
Method in brief: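 Tissue culture infectious dose (TCID50) assay against a panel of 10 human rhinovirus serotypes. For each serotype, the viral concentration was compared with untreated controls after 72 h of compound exposure. MIC50 is the compound concentration at which half of the serotypes tested are reduced to 50% of the untreated-control viral concentration.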

Human rhinovirus sp. [2] = experiment: Minimum inhibitory concentration on HRV serotype 56
Human rhinovirus sp. [3] = experiment: Minimum inhibitory concentration on HRV serotype 47
Human rhinovirus sp. [4] = experiment: Minimum inhibitory concentration on HRV serotype 21
Human rhinovirus sp. [5] = experiment: Minimum inhibitory concentration on HRV serotype 92
Method in brief: (§1)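 Tested in a tissue culture infectious dose (TCID50) assay with 72 h compound exposure. Activity is read as the concentration that holds virus to 50% of the titer of untreated controls.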

Human rhinovirus sp. [6] = experiment: Minimum inhibitory concentration on HRV serotype 75
Human rhinovirus sp. [7] = experiment: Minimum inhibitory concentration on HRV serotype 23
Human rhinovirus sp. [8] = experiment: Minimum inhibitory concentration on HRV serotype 40
Human rhinovirus sp. [9] = experiment: Minimum inhibitory concentration on HRV serotype 85; method in brief: as §1
Human rhinovirus sp. [10] = experiment: Minimum inhibitory concentration on HRV serotype 24
Human rhinovirus sp. [11] = experiment: Minimum inhibitory concentration on HRV serotype 64
Human rhinovirus sp. [12] = experiment: Minimum inhibitory concentration on HRV serotype 61
Human rhinovirus sp. [13] = experiment: Minimum inhibitory concentration on HRV serotype 32
Human rhinovirus sp. [14] = experiment: Minimum inhibitory concentration on HRV serotype 15
Human rhinovirus sp. [15] = experiment: Minimum inhibitory concentration on HRV serotype 28
Human rhinovirus sp. [16] = experiment: Minimum inhibitory concentration on HRV serotype 96; method in brief: as §1
Human rhinovirus sp. [17] = experiment: Minimum inhibitory concentration on HRV serotype 89; method in brief: as §1
Human rhinovirus sp. [18] = experiment: Minimum inhibitory concentration on HRV serotype 49
Human rhinovirus sp. [19] = experiment: Minimum inhibitory concentration on HRV serotype 51
Human rhinovirus sp. [20] = experiment: Minimum inhibitory concentration on HRV serotype 46
Human rhinovirus sp. [21] = experiment: Minimum inhibitory concentration on HRV serotype 90; method in brief: as §1
Human rhinovirus sp. [22] = experiment: Minimum inhibitory concentration on HRV serotype 30
Human rhinovirus sp. [23] = experiment: Minimum inhibitory concentration on HRV serotype 43
Human rhinovirus sp. [24] = experiment: Minimum inhibitory concentration on HRV serotype 66
Human rhinovirus sp. [25] = experiment: Minimum inhibitory concentration on HRV serotype 7
Human rhinovirus sp. [26] = experiment: Minimum inhibitory concentration on HRV serotype 71
Human rhinovirus sp. [27] = experiment: Minimum inhibitory concentration on HRV serotype 55
Human rhinovirus sp. [28] = experiment: Minimum inhibitory concentration on HRV serotype 62
Human rhinovirus sp. [29] = experiment: Minimum inhibitory concentration on HRV serotype 2
Human rhinovirus sp. [30] = experiment: Minimum inhibitory concentration on HRV serotype 67
Human rhinovirus sp. [31] = experiment: Minimum inhibitory concentration on HRV serotype 88; method in brief: as §1
Human rhinovirus sp. [32] = experiment: Minimum inhibitory concentration on HRV serotype 80; method in brief: as §1
Human rhinovirus sp. [33] = experiment: Minimum inhibitory concentration on HRV serotype 1A
Human rhinovirus sp. [34] = experiment: Minimum inhibitory concentration on HRV serotype 63
Human rhinovirus sp. [35] = experiment: Minimum inhibitory concentration on HRV serotype 78; method in brief: as §1
Human rhinovirus sp. [36] = experiment: Minimum inhibitory concentration on HRV serotype 38
Human rhinovirus sp. [37] = experiment: Minimum inhibitory concentration on HRV serotype 39
Human rhinovirus sp. [38] = experiment: Minimum inhibitory concentration on HRV serotype 25
Human rhinovirus sp. [39] = experiment: Minimum inhibitory concentration on HRV serotype 33
Human rhinovirus sp. [40] = experiment: Minimum inhibitory concentration on HRV serotype 11
Human rhinovirus sp. [41] = experiment: Minimum inhibitory concentration on HRV serotype 29
Human rhinovirus sp. [42] = experiment: Minimum inhibitory concentration on HRV serotype 73
Human rhinovirus sp. [43] = experiment: Minimum inhibitory concentration on HRV serotype 50
Human rhinovirus sp. [44] = experiment: Minimum inhibitory concentration on HRV serotype 83; method in brief: as §1
Human rhinovirus sp. [45] = experiment: Minimum inhibitory concentration on HRV serotype T39; method in brief: as §1
Human rhinovirus sp. [46] = experiment: Minimum inhibitory concentration on HRV serotype 19
Human rhinovirus sp. [47] = experiment: Minimum inhibitory concentration on HRV serotype 57
Human rhinovirus sp. [48] = experiment: Minimum inhibitory concentration on HRV serotype 79; method in brief: as §1
Human rhinovirus sp. [49] = experiment: Minimum inhibitory concentration on HRV serotype 22
Human rhinovirus sp. [50] = experiment: Minimum inhibitory concentration on HRV serotype 82; method in brief: as §1
Human rhinovirus sp. [51] = experiment: Minimum inhibitory concentration on HRV serotype 53
Human rhinovirus sp. [52] = experiment: Minimum inhibitory concentration on HRV serotype 9; method in brief: as §1
Human rhinovirus sp. [53] = experiment: Minimum inhibitory concentration on HRV serotype 34
Human rhinovirus sp. [54] = experiment: Minimum inhibitory concentration on HRV serotype 68
Human rhinovirus sp. [55] = experiment: Minimum inhibitory concentration on HRV serotype 84; method in brief: as §1
Human rhinovirus sp. [56] = experiment: Minimum inhibitory concentration on HRV serotype 36
Human rhinovirus sp. [57] = experiment: Minimum inhibitory concentration on HRV serotype 16
Human rhinovirus sp. [58] = experiment: Minimum inhibitory concentration on HRV serotype 44
Human rhinovirus sp. [59] = experiment: Minimum inhibitory concentration on HRV serotype 81; method in brief: as §1
Human rhinovirus sp. [60] = experiment: Minimum inhibitory concentration on HRV serotype 76; method in brief: as §1
Human rhinovirus sp. [61] = experiment: Minimum inhibitory concentration on HRV serotype 58
Human rhinovirus sp. [62] = experiment: Minimum inhibitory concentration on HRV serotype 1B
Human rhinovirus sp. [63] = experiment: Minimum inhibitory concentration on HRV serotype 100
Human rhinovirus sp. [64] = experiment: Minimum inhibitory concentration on HRV serotype 35
Human rhinovirus sp. [65] = experiment: Minimum inhibitory concentration on HRV serotype 20

Structure (SMILES): COc1cccc(-c2cc(C)c(OCCCc3cc(C)no3)c(C)c2)c1
- MIC50 (Human rhinovirus sp. [1]): 0.23 µM (≈ 0.0808 µg/mL)

Structure (SMILES): Cc1cc(CCCOc2c(C)cc(-c3ccc(C(F)(F)F)cc3)cc2C)on1
- MIC50 (Human rhinovirus sp. [1]): 1.7 µM (≈ 0.662 µg/mL)

Next, values leading:

- MIC50 (Human rhinovirus sp. [1]): 0.76 µM (≈ 0.278 µg/mL)
Structure (SMILES): Cc1cc(CCCOc2c(C)cc(-c3ccc([N+](=O)[O-])cc3)cc2C)on1

- MIC50 (Human rhinovirus sp. [1]): 0.66 µM (≈ 0.241 µg/mL)
Structure (SMILES): Cc1cc(CCCOc2c(C)cc(-c3ccc(N(C)C)cc3)cc2C)on1

- MIC (Human rhinovirus sp. [2]): 0.038 µg/mL (≈ 0.112 µM)
- MIC (Human rhinovirus sp. [3]): 0.021 µg/mL (≈ 0.0619 µM)
- MIC (Human rhinovirus sp. [4]): 9 ng/mL (≈ 0.0265 µM)
- MIC (Human rhinovirus sp. [5]): 0.014 µg/mL (≈ 0.0412 µM)
- MIC (Human rhinovirus sp. [6]): 0.037 µg/mL (≈ 0.109 µM)
- MIC (Human rhinovirus sp. [7]): 0.046 µg/mL (≈ 0.136 µM)
- MIC (Human rhinovirus sp. [8]): 0.033 µg/mL (≈ 0.0972 µM)
- MIC (Human rhinovirus sp. [9]): 0.02 µg/mL (≈ 0.0589 µM)
- MIC (Human rhinovirus sp. [10]): 0.036 µg/mL (≈ 0.106 µM)
- MIC (Human rhinovirus sp. [11]): 0.07 µg/mL (≈ 0.206 µM)
- MIC (Human rhinovirus sp. [12]): 0.024 µg/mL (≈ 0.0707 µM)
- MIC (Human rhinovirus sp. [13]): 0.098 µg/mL (≈ 0.289 µM)
- MIC (Human rhinovirus sp. [14]): 0.492 µg/mL (≈ 1.45 µM)
- MIC (Human rhinovirus sp. [15]): 0.14 µg/mL (≈ 0.412 µM)
- MIC (Human rhinovirus sp. [16]): 0.031 µg/mL (≈ 0.0913 µM)
- MIC (Human rhinovirus sp. [17]): 0.012 µg/mL (≈ 0.0354 µM)
- MIC (Human rhinovirus sp. [18]): 0.037 µg/mL (≈ 0.109 µM)
- MIC (Human rhinovirus sp. [19]): 9 ng/mL (≈ 0.0265 µM)
- MIC (Human rhinovirus sp. [20]): 0.058 µg/mL (≈ 0.171 µM)
- MIC (Human rhinovirus sp. [21]): 0.024 µg/mL (≈ 0.0707 µM)
- MIC (Human rhinovirus sp. [22]): 0.028 µg/mL (≈ 0.0825 µM)
- MIC (Human rhinovirus sp. [23]): 0.072 µg/mL (≈ 0.212 µM)
- MIC (Human rhinovirus sp. [24]): 0.161 µg/mL (≈ 0.474 µM)
- MIC (Human rhinovirus sp. [25]): 6 ng/mL (≈ 0.0177 µM)
- MIC (Human rhinovirus sp. [26]): 0.025 µg/mL (≈ 0.0737 µM)
- MIC (Human rhinovirus sp. [27]): 3 ng/mL (≈ 0.00884 µM)
- MIC (Human rhinovirus sp. [28]): 0.154 µg/mL (≈ 0.454 µM)
- MIC (Human rhinovirus sp. [29]): 9 ng/mL (≈ 0.0265 µM)
- MIC (Human rhinovirus sp. [30]): 0.118 µg/mL (≈ 0.348 µM)
- MIC (Human rhinovirus sp. [31]): 6 ng/mL (≈ 0.0177 µM)
- MIC (Human rhinovirus sp. [32]): 0.031 µg/mL (≈ 0.0913 µM)
- MIC (Human rhinovirus sp. [33]): 0.155 µg/mL (≈ 0.457 µM)
- MIC (Human rhinovirus sp. [34]): 0.139 µg/mL (≈ 0.41 µM)
- MIC (Human rhinovirus sp. [35]): 0.018 µg/mL (≈ 0.053 µM)
- MIC (Human rhinovirus sp. [36]): 0.015 µg/mL (≈ 0.0442 µM)
- MIC (Human rhinovirus sp. [37]): 0.078 µg/mL (≈ 0.23 µM)
- MIC (Human rhinovirus sp. [38]): 0.077 µg/mL (≈ 0.227 µM)
- MIC (Human rhinovirus sp. [39]): 0.019 µg/mL (≈ 0.056 µM)
- MIC (Human rhinovirus sp. [40]): 7 ng/mL (≈ 0.0206 µM)
- MIC50 (Human rhinovirus sp. [1]): 0.11 µM (≈ 0.0373 µg/mL)
- MIC (Human rhinovirus sp. [41]): 0.03 µg/mL (≈ 0.0884 µM)
- MIC (Human rhinovirus sp. [42]): 0.049 µg/mL (≈ 0.144 µM)
- MIC (Human rhinovirus sp. [43]): 0.04 µg/mL (≈ 0.118 µM)
- MIC (Human rhinovirus sp. [44]): 4 ng/mL (≈ 0.0118 µM)
- MIC (Human rhinovirus sp. [45]): 0.035 µg/mL (≈ 0.103 µM)
- MIC (Human rhinovirus sp. [46]): 0.03 µg/mL (≈ 0.0884 µM)
- MIC (Human rhinovirus sp. [47]): 0.024 µg/mL (≈ 0.0707 µM)
- MIC (Human rhinovirus sp. [48]): 0.056 µg/mL (≈ 0.165 µM)
- MIC (Human rhinovirus sp. [49]): 0.02 µg/mL (≈ 0.0589 µM)
- MIC (Human rhinovirus sp. [50]): 0.187 µg/mL (≈ 0.551 µM)
- MIC (Human rhinovirus sp. [51]): 0.889 µg/mL (≈ 2.62 µM)
- MIC (Human rhinovirus sp. [52]): 0.08 µg/mL (≈ 0.236 µM)
- MIC (Human rhinovirus sp. [53]): 0.02 µg/mL (≈ 0.0589 µM)
- MIC (Human rhinovirus sp. [54]): 9 ng/mL (≈ 0.0265 µM)
- MIC (Human rhinovirus sp. [55]): 0.042 µg/mL (≈ 0.124 µM)
- MIC (Human rhinovirus sp. [56]): 9 ng/mL (≈ 0.0265 µM)
- MIC (Human rhinovirus sp. [57]): 0.058 µg/mL (≈ 0.171 µM)
- MIC (Human rhinovirus sp. [58]): 0.033 µg/mL (≈ 0.0972 µM)
- MIC (Human rhinovirus sp. [59]): 0.125 µg/mL (≈ 0.368 µM)
- MIC (Human rhinovirus sp. [60]): 9 ng/mL (≈ 0.0265 µM)
- MIC (Human rhinovirus sp. [61]): 0.013 µg/mL (≈ 0.0383 µM)
- MIC (Human rhinovirus sp. [62]): 0.024 µg/mL (≈ 0.0707 µM)
- MIC (Human rhinovirus sp. [63]): 0.12 µg/mL (≈ 0.354 µM)
- MIC (Human rhinovirus sp. [64]): 0.021 µg/mL (≈ 0.0619 µM)
- MIC (Human rhinovirus sp. [65]): 0.019 µg/mL (≈ 0.056 µM)
Structure (SMILES): Cc1cc(CCCOc2c(C)cc(-c3ccc(F)cc3)cc2C)on1
